# A selection: hits, their analogues and other compounds. The true share with any hit is near 1.7%.
# PREPL inhibitor – PREPL enzyme inhibitors, primary screen, biochemical, fluorescence polarization; recombinant PREPL, fluorescence polarization activity-based probe; inhibition, % at 5.96 µM; AID 2751, 2010; Prolyl endopeptidase-like (Homo sapiens), Q4J6C6; actives 0.68% (n = 320,000); in the data active means inhibition above about 43%;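 further: 0% = enzyme with DMSO and 100% = wells lacking enzyme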
# EBNA-1 inh – EBNA-1 DNA-binding inhibitors, primary screen, biochemical, fluorescence polarization; actives 0.34% (n = 300,000); AID 1950, 2009; inhibition, % at 14.8 µM; in the data active means inhibition above about 28%
# ZTA counter – ZTA (EBV) inhibition in EBNA-1 counter-screen; AID 2234; actives 0.15% (n = 320,000); ZTA-DNA binding, fluorescence polarization; inhibition, % at 11 µM; P03206; in the data active means inhibition above about 33%
# Target sequence (P03206 whole entry, looked up): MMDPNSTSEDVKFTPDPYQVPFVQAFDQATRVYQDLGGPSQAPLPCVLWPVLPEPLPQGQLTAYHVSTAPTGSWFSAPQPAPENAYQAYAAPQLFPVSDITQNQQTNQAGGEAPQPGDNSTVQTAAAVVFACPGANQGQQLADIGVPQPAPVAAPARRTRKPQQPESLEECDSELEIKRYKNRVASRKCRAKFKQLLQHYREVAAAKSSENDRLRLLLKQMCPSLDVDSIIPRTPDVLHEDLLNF
# Apaf-1 inh – inhibitors of human Apaf-1 apoptosome, primary screen, biochemical, DEVD-Rh110 fluorescence, uHTS | Apoptotic protease-activating factor 1 (Homo sapiens), O14727 | reconstituted apoptosome caspase-3 activity | inhibition, % at 20 µM | actives 0.71% (n = 330,000); active means inhibition of at least 40% at 20 µM;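 further: plate controls were DMSO wells for no effect and DEVD-CHO caspase inhibitor wells for full effect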
#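 Material: biochemical Apaf-1 apoptosome reconstitution. Medium: Hepes buffer, pH 7.5. Also added: cytochrome c activation, bis-DEVD rhodamine 110 substrate. Timing: 30 min compound preincubation, 50 min activation, room temperature. Measured by: rhodamine 110 fluorescence at Ex 480/Em 540 nm.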
# UBC13 polyUb – UBC13 polyubiquitin chain formation inhibitors, primary screen, biochemical, TR-FRET, uHTS. inhibition, % at 20 µM. actives 0.47% (n = 330,000). AID 485273, 2010; in the data active means inhibition above about 45%, passing the limit was not always enough
# Target sequence (P61088 whole entry, looked up): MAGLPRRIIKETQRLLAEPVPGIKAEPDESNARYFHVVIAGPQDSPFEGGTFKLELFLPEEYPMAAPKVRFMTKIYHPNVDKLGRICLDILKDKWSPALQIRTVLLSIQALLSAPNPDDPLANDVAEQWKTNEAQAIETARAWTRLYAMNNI
# Casp3 UBC13 ctr – CASP3 inhibitor validation, counterassay for project on UBE2N polyubiquitination blockers, biochemical, one dose | shares compounds with UBC13 polyUb | Recombinant caspase-3, Caspase-Glo 3/7 luminescence, 60 min | inhibition, % at 20 µM | actives 4% (n = 1,400) | AID 488856, 2010;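 active means mean inhibition across replicates above about 26%, limit read from the data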;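 further: plate controls were DMSO with caspase-3 for no effect and DMSO wells lacking enzyme for full effect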
# UBC13 confirm – UBC13 polyubiquitination inhibitors, single-point retest, confirmation, biochemical, TR-FRET, single concentration; shares compounds with UBC13 polyUb; inhibition, % at 10 µM; actives 68% (n = 1,400); AID 488859, 2010; in the data active means inhibition above about 45%
# An asterisk follows results filed as active; ? = inconclusive; . = no result shown.
SMILES,PREPL inhibitor,EBNA-1 inh,ZTA counter,Apaf-1 inh,UBC13 polyUb,Casp3 UBC13 ctr,UBC13 confirm
CN(C)CCNc1ncnc2c1sc1nc(-c3ccccc3)c3c(c12)CCCC3,10,-8,-1,30,62*,2,103*
Cc1nn(Cc2ccc(C(=O)NC3CCCCC3)o2)c(C)c1Br,10,8,2,-3,25,.,.
COC(=O)c1ccc(OS(=O)(=O)c2ccc(NC(C)=O)cc2)cc1,13,-2,-4,9,-6,.,.
O=C1c2cc(CO)cc(O)c2C(=O)c2c(O[C@@H]3OC(CO)[C@@H](O)[C@@H](O)[C@@H]3O)cccc21 (stereo not given in full),-1,-7,-5,-4,-110,.,.
Cc1cccc(N(C)S(=O)(=O)c2ccc3[nH]cc(C(=O)N4CCOCC4)c(=O)c3c2)c1,2,-6,-4,-1,-10,.,.
N#Cc1c(NC(=O)c2ccccc2Cl)n(Cc2ccccc2)c2nc3ccccc3nc12,12,9,14,.,.,.,.
COc1ccc(-c2cc(N3CCCC3)n3ncnc3n2)cc1,11,1,-14,8,-1,.,.
N#C/C(=C\c1cccs1)c1nc2ccccc2[nH]1,37,0,3,.,.,.,.
CC(C)(C)c1ccc(-c2nc3c(C#N)c(-c4ccc5c(c4)OCO5)ccn3n2)cc1,12,-4,3,18,48*,-4,?
COC(=O)NC(Nc1sc2c(c1C(N)=O)CCCC2)(C(=O)OC)C(F)(F)F (stereo not given),0,5,2,-3,-4,.,.
CC(C)OCCCNc1nc2c(-c3ccccc3)nnn2c2ccccc12,-1,0,10,12,46*,-4,41
COC(=O)CCC(=O)OC1(C)C(=O)C2=CN(Cc3ccc(OC)cc3)C(c3ccc(OC)cc3)=CC2=C(Br)C1=O (stereo not given),22,3,-2,30,-85,.,.
CCC(C)(C)NC(=O)C(c1ccc(C)o1)N(Cc1ccc2c(c1)OCO2)C(=O)c1snc(C(N)=O)c1N (stereo not given),4,3,7,6,78*,-3,86*
CCN1CCN(Cc2ccc(NC(=O)c3ccc(C)c(NC(=O)c4c[nH]c5cc(C(F)(F)F)ccc5c4=O)c3)cc2C(F)(F)F)CC1,-16,-10,3,39,108*,-5,100*
Cc1cccc(C(C)(C)C)c1OCCn1ccnc1,8,-4,-12,20,-6,.,.
Cc1c(N(C)C)c(=O)n(-c2ccccc2)n1C,-4,.,2,-3,6,.,.
O=C(O)c1cccc(-n2cccc2/C=C\[N+](=O)[O-])c1,0,9,25,-9,-11,.,.
CCc1cc2c(=O)n(-c3ccccc3)c(=S)[nH]c2s1,1,4,17,-18,48*,2,?
CCC(OCC(O)CN1CCN(CCN2C(=O)c3cccc4cccc(c34)C2=O)CC1)c1ccccc1 (stereo not given),-11,1,-6,7,82*,4,97*
O=C(CCNC(=O)Cn1ccc2ccccc2c1=O)NCCN1CCN(c2ccccc2F)CC1,8,-3,3,2,91*,2,101*
COc1ccc(C(=O)Nn2c(SCC(=O)NC3CCCCC3)nc3ccccc3c2=O)cc1,13,-33,-21,21,31,.,.
COc1ccc(C(=O)Nn2c(SCC(=O)c3ccc(Cl)cc3)nc3ccccc3c2=O)cc1,2,13,4,3,50*,0,56*
COC(=O)C1=C(C(=O)OC)SC2(S1)C(C(=O)OC)=C(C(=O)OC)SC1=C2c2cccc(C)c2NC1(C)C,4,-7,3,16,-23,.,.
CNC[C@@H](CC1CCCCC1)NC[C@H](CC(C)C)NCCc1cccc(C(F)(F)F)c1,10,-8,-23,29,92*,-1,80*
NCCCNCCCCNCCCN,-3,.,.,29,93*,-3,73*

# Screening data as filed in PubChem.
